In ChEMBL document CHEMBL4732060, “Cytotoxic triterpenoid-safirinium conjugates target the endoplasmic reticulum” (Eur J Med Chem, 2021):
pEC50: −log10 of the molar value. Active and inactive are the calls of the source. The rule behind the calls is not given here.

Legend:
HEK293 [1] = test: Cytotoxicity against human HEK293 cells assessed as reduction in cell viability measured after 72 hrs by SRB assay; format: ADME, cell-based; details: HEK293, 72 h
A-375 [2] = test: Cytotoxicity against human A-375 cells assessed as reduction in cell viability measured after 72 hrs by SRB assay; format: functional, cell-based; details: A-375, 72 h
HT-29 [3] = test: Cytotoxicity against human HT-29 cells assessed as reduction in cell viability measured after 72 hrs by SRB assay; format: functional, cell-based; details: HT-29, 72 h
MCF7 [4] = test: Cytotoxicity against human MCF7 cells assessed as reduction in cell viability measured after 72 hrs by SRB assay; format: functional, cell-based; details: MCF7, 72 h
A2780 [5] = test: Cytotoxicity against human A2780 cells assessed as reduction in cell viability measured after 72 hrs by SRB assay; format: functional, cell-based; details: A2780, 72 h
[6] = Drug uptake in Mitochondria of human A-375 cells at 5.4 uM measured after 12 hrs by Mito-tracker based fluorescence imaging analysis; format: ADME; details: a-375, 12 h
FaDu [7] = test: Cytotoxicity against human FaDu cells assessed as reduction in cell viability measured after 72 hrs by SRB assay; format: functional, cell-based
[8] = Drug uptake in endoplasmic reticulum of human A-375 cells at 5.4 uM measured after 12 hrs by ER-tracker based fluorescence imaging analysis; format: ADME, subcellular; details: a-375, 12 h
In short: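 Living A375 cells were incubated with compound for 12 h, co-stained with ER-Tracker, and imaged by fluorescence microscopy. Compound, tracker and merged channels were compared for localisation in the endoplasmic reticulum.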

NIH3T3 [9] = test: Cytotoxicity against mouse NIH3T3 cells assessed as reduction in cell viability measured after 72 hrs by SRB assay; format: cell-based; details: NIH3T3, 72 h
In short: (§1)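 Sulforhodamine B assay on human tumour lines A375 (epithelial melanoma), HT29 (colorectal adenocarcinoma), MCF-7 (breast adenocarcinoma), A2780 (ovarian carcinoma) and FaDu (squamous cell carcinoma). Non-malignant NIH 3T3 (mouse fibroblasts) and HEK293 (human embryonic kidney) cells were also tested. EC50 values are given as mean ± standard mean error.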

A-375 [10] = test: Cytotoxicity against human A-375 cells assessed as reduction in cell viability upto 30 uM measured after 72 hrs by SRB assay; format: functional, cell-based; details: dose microM <=30, time 72.0 hrs; in short: as §1
HT-29 [11] = test: Cytotoxicity against human HT-29 cells assessed as reduction in cell viability upto 30 uM measured after 72 hrs by SRB assay; format: functional, cell-based; details: dose microM <=30, time 72.0 hrs; in short: as §1
MCF7 [12] = test: Cytotoxicity against human MCF7 cells assessed as reduction in cell viability upto 30 uM measured after 72 hrs by SRB assay; format: functional, cell-based; details: dose microM <=30, time 72.0 hrs; in short: as §1
A2780 [13] = test: Cytotoxicity against human A2780 cells assessed as reduction in cell viability upto 30 uM measured after 72 hrs by SRB assay; format: functional, cell-based; details: dose microM <=30, time 72.0 hrs; in short: as §1
FaDu [14] = test: Cytotoxicity against human FaDu cells assessed as reduction in cell viability upto 30 uM measured after 72 hrs by SRB assay; format: functional, cell-based; details: dose microM <=30, time 72.0 hrs; in short: as §1
NIH3T3 [15] = test: Cytotoxicity against mouse NIH3T3 cells assessed as reduction in cell viability upto 30 uM measured after 72 hrs by SRB assay; format: cell-based; details: nih3t3, 72 h; in short: as §1
HEK293 [16] = test: Cytotoxicity against human HEK293 cells assessed as reduction in cell viability upto 30 uM measured after 72 hrs by SRB assay; format: cell-based; details: hek293, 72 h; in short: as §1
[17] = Drug uptake in human A-375 cells measured after 24 hrs by fluorescence imaging analysis; format: ADME, cell-based; details: a-375, 24 h
In short: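 Fluorescence imaging of cells after a prolonged 24 h incubation with compound, to judge entry into the cells.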

Row | Drug uptake [6] | Drug uptake [8] | Drug uptake [17] | Compound | pEC50 (HEK293 [1]) | pEC50 (A-375 [2]) | pEC50 (HT-29 [3]) | pEC50 (MCF7 [4]) | pEC50 (A2780 [5]) | pEC50 (FaDu [7]) | pEC50 (NIH3T3 [9]) | Activity (A-375 [10]) | Activity (HT-29 [11]) | Activity (MCF7 [12]) | Activity (A2780 [13]) | Activity (FaDu [14]) | Activity (NIH3T3 [15]) | Activity (HEK293 [16])
1 | Not Active | Active | – | C=C(C)[C@@H]1CC[C@]2(C(=O)N3CCN(C(=O)C4=C(C)C=C(C)N5C[N+](CCCCCC)(CCCCCC)N=C45)CC3)CC[C@]3(C)[C@H](CC[C@@H]4[C@@]5(C)CC[C@H](OC(C)=O)C(C)(C)[C@@H]5CC[C@]43C)[C@@H]12.[Cl-] | 5.52 | 5.27 | 5.12 | 5.31 | 5.34 | 5.22 | 5.18 | – | – | – | – | – | – | –
2 | – | – | – | CCN(CC)c1ccc2c(-c3ccccc3C(=O)O)c3ccc(=[N+](CC)CC)cc-3oc2c1 [RHODAMINE] | < 4.52 | < 4.52 | < 4.52 | < 4.52 | < 4.52 | < 4.52 | < 4.52 | – | – | – | – | – | – | –
3 | – | – | – | C=C(C)[C@@H]1CC[C@]2(C(=O)N3CCN(C(=O)C4=C(C)C=C(C)N5C[N+](CCCCCCCCCCCC)(CCCCCCCCCCCC)N=C45)CC3)CC[C@]3(C)[C@H](CC[C@@H]4[C@@]5(C)CC[C@H](OC(C)=O)C(C)(C)[C@@H]5CC[C@]43C)[C@@H]12 | 4.88 | 4.77 | 4.60 | 4.80 | 4.96 | 4.97 | < 4.52 | – | – | – | – | – | – | –
4 | – | – | – | C=C(C)[C@@H]1CC[C@]2(C(=O)NCCNC(=O)C3=Cc4ccccc4N4C[N+](CC)(CC)N=C34)CC[C@]3(C)C(=CC[C@@H]4[C@@]5(C)CC[C@H](OC(C)=O)C(C)(C)[C@@H]5CC[C@]43C)[C@H]12 | 4.87 | 4.73 | 4.57 | 4.75 | 4.74 | 4.91 | 4.76 | – | – | – | – | – | – | –
5 | – | – | – | C=C(C)[C@@H]1CC[C@]2(C(=O)N3CCN(C(=O)C4=Cc5ccccc5N5C[N+](CC)(CC)N=C45)CC3)CC[C@]3(C)C(=CC[C@@H]4[C@@]5(C)CC[C@H](OC(C)=O)C(C)(C)[C@@H]5CC[C@]43C)[C@H]12 | 4.78 | 4.68 | 4.57 | 4.74 | 4.85 | 4.55 | < 4.52 | – | – | – | – | – | – | –
6 | – | – | Not Active | CCCCCC[N+]1(CCCCCC)CN2C(C)=CC(C)=C(C(=O)[O-])C2=N1 | – | < 4.52 | < 4.52 | < 4.52 | < 4.52 | < 4.52 | < 4.52 | inactive | inactive | inactive | inactive | inactive | Non-Toxic | Non-Toxic
